Key:
Format in all cases: cell-based
[1] = target: T1, 2AC1/2AC2 (tagged GluN1/GluN2A) (Rattus norvegicus, UniProt P35439+Q00959); test: two-electrode voltage clamp, Xenopus oocytes
Summary of the method: (§1)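 Oocytes injected with about 10 ng total cRNA of rat GluN1-1a plus wild-type or C1/C2-tagged GluN2 (tagged at 1:6:6); two-electrode voltage clamp. GluN2A-selective antagonists: 100 μM glutamate + 3 μM glycine. Divalent metal inhibitor: 50 μM glutamate + 50 μM glycine, −20 mV, kept below 300 nM, pH 7.3 (also 7.8, 6.8). GluN2B-selective antagonists: 100 μM glutamate + 50 μM glycine, −40 mV. IC50 from fitted concentration-response data, mean ± SEM over N oocytes.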

[2] = target: T2, 2AC1/2BAC2 (GluN1/GluN2A/GluN2B triheteromer) (Rattus norvegicus, UniProt P35439+Q00959+Q00960); test: two-electrode voltage clamp, Xenopus oocytes
T2 sequence (Q00959 23-1464, other chains not shown): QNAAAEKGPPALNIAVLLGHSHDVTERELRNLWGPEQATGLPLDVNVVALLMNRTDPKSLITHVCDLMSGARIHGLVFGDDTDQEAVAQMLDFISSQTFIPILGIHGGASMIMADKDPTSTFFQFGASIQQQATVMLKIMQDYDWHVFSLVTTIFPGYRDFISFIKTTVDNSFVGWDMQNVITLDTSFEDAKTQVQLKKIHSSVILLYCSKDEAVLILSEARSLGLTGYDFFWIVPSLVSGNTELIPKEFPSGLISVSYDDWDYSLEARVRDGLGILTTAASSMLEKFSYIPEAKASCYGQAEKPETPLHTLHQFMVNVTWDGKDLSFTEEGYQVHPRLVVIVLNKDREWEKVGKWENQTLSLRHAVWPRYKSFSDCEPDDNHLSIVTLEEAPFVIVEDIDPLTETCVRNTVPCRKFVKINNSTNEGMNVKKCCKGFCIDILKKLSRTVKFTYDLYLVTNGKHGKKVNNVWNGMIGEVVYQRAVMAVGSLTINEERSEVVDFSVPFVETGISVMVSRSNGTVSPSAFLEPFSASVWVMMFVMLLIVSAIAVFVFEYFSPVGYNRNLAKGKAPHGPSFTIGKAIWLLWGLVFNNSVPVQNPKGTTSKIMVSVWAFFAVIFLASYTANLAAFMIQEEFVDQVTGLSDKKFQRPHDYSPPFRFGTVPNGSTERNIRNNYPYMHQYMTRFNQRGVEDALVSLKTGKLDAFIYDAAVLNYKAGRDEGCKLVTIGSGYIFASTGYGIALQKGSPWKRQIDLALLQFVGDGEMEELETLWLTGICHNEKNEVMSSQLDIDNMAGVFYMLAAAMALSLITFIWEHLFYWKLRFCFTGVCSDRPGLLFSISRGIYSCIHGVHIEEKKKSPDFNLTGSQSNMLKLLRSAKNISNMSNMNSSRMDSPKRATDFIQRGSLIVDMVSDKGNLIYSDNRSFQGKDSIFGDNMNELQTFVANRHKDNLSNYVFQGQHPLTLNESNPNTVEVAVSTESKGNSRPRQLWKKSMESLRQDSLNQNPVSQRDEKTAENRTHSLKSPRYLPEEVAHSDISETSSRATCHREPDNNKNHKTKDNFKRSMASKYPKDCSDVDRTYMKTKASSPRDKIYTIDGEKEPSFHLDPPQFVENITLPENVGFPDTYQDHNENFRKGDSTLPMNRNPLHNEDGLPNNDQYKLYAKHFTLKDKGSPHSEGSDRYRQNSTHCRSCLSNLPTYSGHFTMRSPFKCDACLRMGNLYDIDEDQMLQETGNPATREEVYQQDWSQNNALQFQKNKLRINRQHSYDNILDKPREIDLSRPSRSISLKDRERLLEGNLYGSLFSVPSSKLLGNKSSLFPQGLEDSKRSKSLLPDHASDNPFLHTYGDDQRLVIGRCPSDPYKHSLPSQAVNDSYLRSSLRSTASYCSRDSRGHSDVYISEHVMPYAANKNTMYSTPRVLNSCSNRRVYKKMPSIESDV

[3] = target: T3, wt 2A/2A (wild type GluN1/GluN2A) (Rattus norvegicus, UniProt P35439+Q00959); test: two-electrode voltage clamp, Xenopus oocytes
T3 sequence (Q00959 23-1464, other chains not shown): as above
Summary of the method: as §1

[4] = target: T2, 2AC1/2BAC2 (GluN1/GluN2A/GluN2B triheteromer); test: whole-cell patch clamp, HEK293 cells; conditions: agonist; […] glutamate, […] glycine
[5] = target: wt 2B/2B (wild type GluN1/GluN2B) (Rattus norvegicus, UniProt P35439+Q00960); test: whole-cell patch clamp, HEK293 cells; conditions: agonist; […] glutamate, […] glycine
[6] = target: T1, 2AC1/2AC2 (tagged GluN1/GluN2A); test: whole-cell patch clamp, HEK293 cells; conditions: agonist; […] glutamate, […] glycine
[7] = target: 2BAC1/2BAC2 (tagged GluN1/GluN2B with GluN2A CTD) (Rattus norvegicus, UniProt P35439+Q00960); test: whole-cell patch clamp, HEK293 cells; conditions: agonist; […] glutamate, […] glycine
[8] = target: T3, wt 2A/2A (wild type GluN1/GluN2A); test: whole-cell patch clamp, HEK293 cells; conditions: agonist; […] glutamate, […] glycine

T1 sequence (Q00959 23-1464, other chains not shown): as above

| IC50 [1] [nM] | IC50 [2] [nM] | IC50 [3] [nM] | Brief glutamate activation (5 ms) / τweighted [4] [ms] | Brief glutamate activation (5 ms) / τweighted [5] [ms] | Brief glutamate activation (5 ms) / τweighted [6] [ms] | Brief glutamate activation (5 ms) / τweighted [7] [ms] | Brief glutamate activation (5 ms) / τweighted [8] [ms] | Structure (SMILES) |
| --- | --- | --- | --- | --- | --- | --- | --- | --- |
| 360 ± 20 | 1350 ± 130 | 370 ± 30 |  |  |  |  |  | O=C(NNC(=O)c1ccc(CNS(=O)(=O)c2ccc(F)c(Cl)c2)cc1)c1ccccc1 [TCN-201] |
|  |  |  | 57 ± 4 | 314 ± 13 | 33 ± 2 | 274 ± 24 | 32 ± 1 | N[C@@H](CCC(=O)O)C(=O)O [glutamate] |

From PMC3957490 (Neuron, 2014)
